Most compounds without a hit are left out; they make up all but 4.6% or so of the library.
OX1R antag-1: human HCRTR1 antagonism; CHO/OX1R cells, Fluo-8 calcium fluorescence, orexin A; AID 434989; inhibition, % at 5 µM; 0.43% of 330,000 active;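 active = inhibition above its plate's threshold, mean inhibition of all tested compounds on the plate plus 3 SD, cut at about 37% in these data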;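 also: 0% = orexin A challenge wells and 100% = SB-334867-A antagonist wells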
Target sequence (O43613 whole entry, looked up): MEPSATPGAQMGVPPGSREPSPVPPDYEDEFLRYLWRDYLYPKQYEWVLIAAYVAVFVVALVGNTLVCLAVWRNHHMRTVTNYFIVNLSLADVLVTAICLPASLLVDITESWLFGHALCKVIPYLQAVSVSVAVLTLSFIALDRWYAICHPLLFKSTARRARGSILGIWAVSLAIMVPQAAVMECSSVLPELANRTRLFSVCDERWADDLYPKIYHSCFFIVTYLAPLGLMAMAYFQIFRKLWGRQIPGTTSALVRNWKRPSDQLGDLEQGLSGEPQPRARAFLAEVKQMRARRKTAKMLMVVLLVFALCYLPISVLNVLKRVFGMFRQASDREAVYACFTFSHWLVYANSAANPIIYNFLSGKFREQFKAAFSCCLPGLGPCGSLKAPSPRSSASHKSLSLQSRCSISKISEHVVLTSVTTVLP
GPR7 antag: antagonists of human GPR7 (neuropeptides B/W receptor 1) | P48145 | GPR7-expressing cells, fluorescence antagonist assay | inhibition, % at 4.4 µM | 1.1% of 290,000 active; in the data active = inhibition above about 16%, passing the limit was not always enough;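 also: cells stimulated with the agonist NPW; 0% = agonist with vehicle and 100% = vehicle without agonist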
CHO parental Ca: counter-screen: ATP calcium response change in parental CHO cells. parental CHO-K1, ATP-induced calcium, Fluo-8 fluorescence. inhibition, % at 5.6 µM. 0.63% of 330,000 active. AID 463079;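 active = inhibition above that plate's mean sample inhibition plus 3 SD, cut at about 26% in these data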;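 also: 0% = ATP-challenged DMSO wells and 100% = DMSO wells without ATP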
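Measured by: calcium-sensitive Fluo-8 fluorescence / Test system: CHO parental line / Controls: ATP-challenged DMSO wells low, unchallenged DMSO wells high / Measure: % inhibition / Compound: single nominal dose of 5.6 µM per compound / Replicates: single well per compound, no replicates / Reagent: ATP as calcium-mobilizing challenge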
TAAR1 antag: antagonists of human TAAR1; Q96RJ0; CHO RD-HGA16 TAAR1, Fluo-8 calcium fluorescence, antagonist; inhibition, % at 3 µM; 1.5% of 360,000 active;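 active = inhibition above a per-plate cutoff, the mean inhibition of test compounds on that plate plus 3 SD, cut at about 49% in these data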;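 also: 0% = DMSO plus EC80 beta-PEA response and 100% = DMSO alone without agonist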
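Material: CHO RD-HGA16 cells bearing hTAAR1; compound dosing: one-point dosing, 3 µM nominal final; schedule: dye loading 75 min at 37 °C, then 30 min room temperature; measured by: calcium fluorescence with Fluo-8; control set: vehicle and agonist controls; replication: n of 1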
TAAR1 agonist: agonists of human TAAR1. Q96RJ0. CHO RD-HGA16 TAAR1, Fluo-8 calcium fluorescence; vehicle wells 0%, saturating PEA agonist 100%. activation, % at 3 µM. 0.99% of 360,000 active. AID 624467;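 active = activation above the mean activation of all test compounds in the run plus 3 SD, cut at about 38% in these data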
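System: CHO-derived RD-HGA16 cells with stable Gα16 and human TAAR1. Times: 17-24 h plating, Fluo-8 75 min 37 °C, 30 min RT. Measured by: calcium-sensitive Fluo-8 signal, excitation 470-495, emission 515-575 nm. Read-out basis: % activation relative to PEA EC100 response. Control set: DMSO and PEA EC100. Repeats: no replicates (n 1).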
OX1R antag-2: OX1R (human) antagonism | OX1R-expressing cells, FRET antagonist read-out | O43613 | AID 485270 | 1.8% of 330,000 active | inhibition, % at 6.6 µM; in the data active = inhibition mostly above about 38%, no sharp cut-off; inactive = mostly below about 40%;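 also: 0% = agonist challenge alone and 100% = reference antagonist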
GPR7 antag conf: confirmation of human GPR7 antagonists. shares compounds with GPR7 antag. GPR7-expressing cells, calcium fluorescence antagonist mode. inhibition, % at 4.4 µM. 52% of 2,400 active; in the data active = inhibition above about 24%;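 also: stimulated with the GPR7 agonist NPW; 0% = agonist plus vehicle and 100% = vehicle alone without agonist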
MCHR1 antag: counter-screen for GPR7 antagonists: antagonists of human MCHR1; shares compounds with GPR7 antag; MCHR1-expressing cells, fluorescence antagonist assay; inhibition, % at 4.4 µM; 62% of 2,400 active; in the data active = inhibition above about 22%;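 also: 0% = vehicle with agonist and 100% = vehicle without agonist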
Starred values were filed as active, the others as inactive.

For COc1cc2ccccc2cc1C(=O)N(CCN(C)C)c1nc2ccc(Br)cc2s1 the results were OX1R antag-1 -5, GPR7 antag 26*, CHO parental Ca -18, TAAR1 antag -15, TAAR1 agonist 1, OX1R antag-2 23, GPR7 antag conf 29* and MCHR1 antag 36*.
O=S(=O)(NCCCSc1ccccc1)c1ccccc1F was read as OX1R antag-1 -23, GPR7 antag 25*, CHO parental Ca -12, TAAR1 antag -12, TAAR1 agonist 4, OX1R antag-2 30, GPR7 antag conf -4 and MCHR1 antag 6.
For O=[N+]([O-])c1ccc(OC2OCC(O)C(O)C2O)cc1 (centres undefined) the results were TAAR1 antag -24 and TAAR1 agonist 3.
`FC(F)Sc1ccc(NC(=S)NCC2CCCCC2)cc1` gave OX1R antag-1 2, GPR7 antag 34*, CHO parental Ca 22, TAAR1 antag 50*, TAAR1 agonist 9, OX1R antag-2 32, GPR7 antag conf 58* and MCHR1 antag 75*.
`Cc1ccc(C(O)(C(=O)NN(C(=O)c2ccccc2)c2ccccc2)c2ccc(C)cc2)cc1` gave OX1R antag-1 -5, GPR7 antag 36*, CHO parental Ca -2, TAAR1 antag 6, TAAR1 agonist 5, OX1R antag-2 25, GPR7 antag conf 39* and MCHR1 antag 23*.
Cc1cccc2cc(C#N)c(NCc3ccccc3)nc12 was read as OX1R antag-1 -26, GPR7 antag -14, CHO parental Ca -13, TAAR1 antag -11, TAAR1 agonist 3 and OX1R antag-2 22.
Screening C=CCc1cccc(Cl)c1OCCCNC1CCCC1 returned OX1R antag-1 -22, GPR7 antag 30*, CHO parental Ca -20, TAAR1 antag 8, TAAR1 agonist 6, OX1R antag-2 3, GPR7 antag conf 31* and MCHR1 antag 21*.
Screening Cc1nc(N2CCN(c3ccccn3)CC2)c2c(C)c(C(=O)N3CCN(c4ccc(F)cc4)CC3)sc2n1 returned OX1R antag-1 -17, GPR7 antag -16, CHO parental Ca -19, TAAR1 antag 41, TAAR1 agonist 0 and OX1R antag-2 7.
For CCOc1ccccc1-n1c(C)nc2cc(C(=O)O)ccc21 the results were OX1R antag-1 6, GPR7 antag 28*, CHO parental Ca 0, TAAR1 antag -6, TAAR1 agonist 1, OX1R antag-2 22, GPR7 antag conf -28 and MCHR1 antag 2.
`CCOc1ccc(NC(=O)Nc2nc(SCC)ns2)cc1` gave OX1R antag-1 -5, GPR7 antag 25*, CHO parental Ca 37*, TAAR1 antag 18, TAAR1 agonist 6, OX1R antag-2 41, GPR7 antag conf 33* and MCHR1 antag 66*.
`Cc1cc2c(nc1C)CCCN2Cc1ccccn1` gave TAAR1 antag 6 and TAAR1 agonist 0.
CC1CCN(c2cc(N(C)CCO)c([N+](=O)[O-])c3nonc23)CC1 was read as OX1R antag-1 -13, GPR7 antag -8, CHO parental Ca -4, TAAR1 antag -15, TAAR1 agonist 1 and OX1R antag-2 39.
For CCOC(=O)N1CCC(N(C(=O)Nc2cccc(OC)c2)C(C)CC)CC1 (centres undefined) the results were OX1R antag-1 5, GPR7 antag 32*, CHO parental Ca -6, TAAR1 antag 4, TAAR1 agonist 2, OX1R antag-2 -2, GPR7 antag conf 19 and MCHR1 antag -12.
Screening COC(=O)C1=C(C)N(Cc2ccccc2)C(=NCc2ccco2)N[C@H]1c1cccc(F)c1 returned OX1R antag-1 -1, CHO parental Ca -22, TAAR1 antag 21, TAAR1 agonist 15 and OX1R antag-2 7.
`Cc1ccc(S(=O)(=O)/N=C(\N)Nc2nc(C)c3cc(C)c(C)cc3n2)cc1` gave OX1R antag-1 -45, GPR7 antag 30*, CHO parental Ca -12, TAAR1 antag -10, TAAR1 agonist 2, OX1R antag-2 18, GPR7 antag conf 14 and MCHR1 antag 21.
`CCC(C)NC(=O)c1cc(-c2ccc(OC)cc2)on1` (centres undefined) gave OX1R antag-1 4, GPR7 antag -9, CHO parental Ca -4, TAAR1 antag -18, TAAR1 agonist 8 and OX1R antag-2 11.
`CCOC(=O)c1cc2c(=O)n3ccccc3nc2n(Cc2ccco2)c1=NC(=O)c1ccc(OC)cc1` gave OX1R antag-1 -16, GPR7 antag 1, CHO parental Ca -8, TAAR1 antag -74, TAAR1 agonist 0 and OX1R antag-2 13.
Cc1ccc2nc(N(CCCN(C)C)C(=O)c3ccc(S(=O)(=O)N4CCc5ccccc5C4)cc3)sc2c1 was read as OX1R antag-1 -19, GPR7 antag 32*, CHO parental Ca -15, TAAR1 antag 7, TAAR1 agonist 45*, OX1R antag-2 12, GPR7 antag conf 44* and MCHR1 antag 33*.
CCOC(=O)C1=C(C(=O)OCC)C2N(Cc3ccccc3)c3ccccc3[C@@]23C[C@@H](C(=O)OC)N(S(=O)(=O)c2ccc(C(F)(F)F)cc2)C3=N1 (some centres undefined) was read as TAAR1 antag -25 and TAAR1 agonist 1.
C=CCOc1c(CNC2CCCC2)cc(Cl)cc1OC was read as OX1R antag-1 -18, GPR7 antag 26*, CHO parental Ca -15, TAAR1 antag -36, TAAR1 agonist 0, OX1R antag-2 15, GPR7 antag conf 15 and MCHR1 antag 9.
CN(C(=O)c1ccc(S(=O)(=O)NC2CCCC2)cc1)C1CCCCC1 was read as OX1R antag-1 -16, GPR7 antag 30*, CHO parental Ca -4, TAAR1 antag 11, TAAR1 agonist 18, OX1R antag-2 4, GPR7 antag conf 46* and MCHR1 antag 22*.
Screening CC(C)c1[nH]nc2c1C(c1ccc(Br)cc1)NC2=O (centres undefined) returned TAAR1 antag -19 and TAAR1 agonist 2.
For CCC(=O)Nc1ccc(C(=O)Nc2ccc3c(c2)OCO3)cc1 the results were OX1R antag-1 -3, GPR7 antag -13, CHO parental Ca -11, TAAR1 antag 3, TAAR1 agonist 3 and OX1R antag-2 18.
Screening CCCCc1c(-c2ccccc2OC)ncn1Cc1ccc(C(C)(C)C)cc1 returned TAAR1 antag -30 and TAAR1 agonist 5.

High-throughput results (PubChem BioAssay)
